Reference: ChEMBL document CHEMBL4819066, “Repurposing primaquine as a polyamine conjugate to become an antibiotic adjuvant” (Bioorg Med Chem, 2021)

Tests used:
[1] = system: Staphylococcus aureus; experiment: Antibacterial activity against methicillin-resistant Staphylococcus aureus ATCC 43300 assessed as reduction in microbial growth after 18 hrs by resazurin dye based assay; format: functional
Outline: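 Overnight culture at 37 °C, diluted 40-fold in MHB and grown 1.5-2 h to mid-log. Inoculum 5 × 10^5 CFU/mL. Two-fold serial dilutions, final 0.008-32 µg/mL, in duplicate. […] Vancomycin served as the Gram-positive standard.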

[2] = system: Pseudomonas aeruginosa; experiment: Antibacterial activity against Pseudomonas aeruginosa ATCC 27853 assessed as reduction in microbial growth after 18 hrs by resazurin dye based assay; format: functional
Outline: (§1)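 Bacteria grown overnight at 37 °C in LB, NB or MHB, diluted 40-fold into MHB and grown 1.5-2 h to mid-log phase. Inoculum 5 × 10^5 CFU/mL (final), 2-fold serial dilutions, final range 0.008-32 µg/mL, in duplicate. […] Colistin as positive control, Z'-factor >0.4 for plate QC.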

[3] = system: Escherichia coli; experiment: Antibacterial activity against Escherichia coli ATCC 25922 assessed as reduction in microbial growth after 18 hrs by resazurin dye based assay; format: functional; outline: as §1
[4] = system: Klebsiella pneumoniae; experiment: Antibacterial activity against Klebsiella pneumoniae ATCC 700603 assessed as reduction in microbial growth after 18 hrs by resazurin dye based assay; format: functional; outline: as §1
[5] = system: Acinetobacter baumannii; experiment: Antibacterial activity against Acinetobacter baumannii ATCC 19606 assessed as reduction in microbial growth after 18 hrs by resazurin dye based assay; format: functional; details: ATCC 19606 = CIP 70.34 = JCM 6841; outline: as §1
[6] = system: Cryptococcus neoformans; experiment: Antifungal activity against Cryptococcus neoformans ATCC 208821 assessed as reduction in microbial growth after 36 hrs by resazurin dye based assay; format: functional
Outline: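 Yeast grown 3 days on YPD agar at 30 °C and diluted in YNB broth to 2.5 × 10^3 CFU/mL. Compounds at 0.008-32 µg/mL final, 2-fold dilutions, in duplicate. After 36 h at 35 °C without shaking, resazurin added at 0.006% final for a further 3 h; MIC read as absorbance at OD570-600. Fluconazole as positive control.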

[7] = system: Pseudomonas aeruginosa; experiment: Potentiation of doxycycline-induced antibacterial activity against Pseudomonas aeruginosa ATCC 27853 assessed as complete reduction in visible microbial growth after 18 hrs in presence of 4.5 uM doxycycline by two fold serial dilution method; format: functional
Outline: (§2)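 Adjuvant test by broth dilution: inoculum 5 × 10^5 CFU in 200 µL MHB. Two-fold serial dilutions of each derivative were given with doxycycline fixed at 2 µg/mL. After 18 h at 37 °C, the value recorded was the lowest adjuvant concentration giving complete absence of visible growth. Three independent repeats.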

[8] = system: Candida albicans; experiment: Antifungal activity against Candida albicans ATCC 90028 assessed as reduction in microbial growth after 36 hrs by absorbance at OD530; details: ATCC 90028, 36 h
[9] = system: Escherichia coli; experiment: Potentiation of doxycycline-induced antibacterial activity against Escherichia coli ATCC 25922 assessed as complete reduction in visible microbial growth after 18 hrs in presence of 4.5 uM doxycycline by two fold serial dilution method; format: functional; outline: as §2
[10] = system: Klebsiella pneumoniae; experiment: Potentiation of doxycycline-induced antibacterial activity against Klebsiella pneumoniae ATCC 700603 assessed as complete reduction in visible microbial growth after 18 hrs in presence of 4.5 uM doxycycline by two fold serial dilution method; format: functional
[11] = system: Acinetobacter baumannii; experiment: Potentiation of doxycycline-induced antibacterial activity against Acinetobacter baumannii AYE assessed as complete reduction in visible microbial growth after 18 hrs in presence of 4.5 uM doxycycline by two fold serial dilution method; format: functional; outline: as §2
[12] = system: Erythrocyte; experiment: Hemolytic activity in human Erythrocyte incubated for 1 hr by Neubauer haemocytometric analysis; format: ADME, cell-based
Outline: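 Human whole blood washed three times in 0.9% NaCl and resuspended at 0.5 × 10^8 cells/mL (haemocytometer count). Cells added to compound plates, shaken 10 min, then incubated 1 h at 37 °C. After centrifugation at 1,000g for 10 min, supernatant absorbance read at OD405. HC10/HC50 obtained by sigmoidal fit against log concentration.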

[13] = system: L6; experiment: Cytotoxicity against rat L6 cells assessed as reduction in cell viability at 0.123 to 90 ug/ml measured after 72 hrs by Alamar blue based inverted microscopy analysis; details: l6, 72 h, dose 0.123-90 µg/ml
Outline: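 Rat skeletal myoblast L6 cells, 4 × 10^4 per well, in RPMI 1640 with L-glutamine and 10% FBS. Seven 3-fold dilutions were tested, 90 to 0.123 µg/mL, for 72 h. Alamar Blue added for 2 h, and fluorescence read at ex 536/em 588 nm. Podophyllotoxin served as reference drug.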

[14] = system: HEK293; experiment: Cytotoxicity against human HEK293 cells assessed as reduction in cell viability measured after 20 hrs by resazurin based Neubauer haemocytometric analysis; details: hek293, 20 h
Outline: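 HEK293 cells plated at 5,000 cells/well in DMEM with 10% FBS onto pre-dispensed compound and incubated 20 h at 37 °C, 5% CO2. Resazurin then added at 100 µM final for 3 h; fluorescence read at ex 560/em 590. Signal normalized to 74 µg/mL tamoxifen (0%) and untreated growth (100%). CC50 obtained from dose-response fit.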

[15] = Hemolytic activity in rat RBC incubated for 1 hr by Neubauer haemocytometric analysis; format: ADME, cell-based, Erythrocyte; details: red blood cells (erythrocytes)

| SMILES | MIC [1] | MIC [2] | MIC [3] | MIC [4] | MIC [5] | MIC [6] | MIC [7] | MIC [8] | MIC [9] | MIC [10] | MIC [11] | Activity [12] | Activity [13] | Activity [14] | HC50 at 1 h [15] |
| --- | --- | --- | --- | --- | --- | --- | --- | --- | --- | --- | --- | --- | --- | --- | --- |
| COc1cc(NC(=O)CCC(=O)NCCCNCCCCCCCCNCCCNC(=O)CCC(=O)Nc2cc(OC)cc3cccnc23)c2ncccc2c1 | > 32 µM | > 32 µM | > 32 µM | > 32 µM | > 32 µM | > 32 µM | 300 µM | > 32 µM | – | – | – | – | – | – | – |
| COc1cc(NC(=O)CCC(=O)NCCCNCCCCCCCNCCCNC(=O)CCC(=O)Nc2cc(OC)cc3cccnc23)c2ncccc2c1 | > 32.5 µM | > 32.5 µM | > 32.5 µM | > 32.5 µM | > 32.5 µM | > 32.5 µM | 300 µM | > 32.5 µM | – | – | – | – | – | – | – |
| O=C(CCC(=O)Nc1cccc2cccnc12)NCCCNCCCCCCCCNCCCNC(=O)CCC(=O)Nc1cccc2cccnc12 | > 34.1 µM | > 34.1 µM | > 34.1 µM | > 34.1 µM | > 34.1 µM | > 34.1 µM | 200 µM | > 34.1 µM | – | – | – | – | – | – | – |
| COc1cc(NC(C)CCCNC(=O)CCC(=O)NCCCNCCCCNCCCNC(=O)CCC(=O)NCCCC(C)Nc2cc(OC)cc3cccnc23)c2ncccc2c1.O=C(O)C(F)(F)F.O=C(O)C(F)(F)F (configuration not stated) | > 33.4 µM | > 33.4 µM | > 33.4 µM | > 33.4 µM | > 33.4 µM | 33.4 µM | 6.25 µM | > 33.4 µM | 50 µM | > 200 µM | > 200 µM | Non-Toxic | Non-Toxic | Non-Toxic | – |
| O=C(CCC(=O)Nc1cccc2cccnc12)NCCCNCCCCNCCCNC(=O)CCC(=O)Nc1cccc2cccnc12 | > 36.2 µM | > 36.2 µM | > 36.2 µM | > 36.2 µM | > 36.2 µM | > 36.2 µM | 566 µM | > 36.2 µM | – | – | – | – | – | – | – |
| O=C(CCC(=O)Nc1cccc2cccnc12)NCCCNCCCCCCCNCCCNC(=O)CCC(=O)Nc1cccc2cccnc12 | > 34.6 µM | > 34.6 µM | > 34.6 µM | > 34.6 µM | > 34.6 µM | > 34.6 µM | 200 µM | > 34.6 µM | – | – | – | – | – | – | – |
| O=C(CCC(=O)Nc1cccc2ncccc12)NCCCNCCCCNCCCNC(=O)CCC(=O)Nc1cccc2ncccc12 | > 36.2 µM | > 36.2 µM | > 36.2 µM | > 36.2 µM | > 36.2 µM | > 36.2 µM | 300 µM | > 36.2 µM | – | – | – | – | – | – | – |
| COc1cc(NC(=O)CCC(=O)NCCCNCCCCNCCCNC(=O)CCC(=O)Nc2cc(OC)cc3cccnc23)c2ncccc2c1 | > 33.9 µM | > 33.9 µM | > 33.9 µM | > 33.9 µM | > 33.9 µM | > 33.9 µM | 200 µM | > 33.9 µM | – | – | – | – | – | – | – |
| O=C(CCC(=O)Nc1cccc2ncccc12)NCCCNCCCCCCCCCCNCCCNC(=O)CCC(=O)Nc1cccc2ncccc12 | > 33.1 µM | > 33.1 µM | > 33.1 µM | > 33.1 µM | > 33.1 µM | > 33.1 µM | 517 µM | > 33.1 µM | – | – | – | – | – | – | – |
| O=C(CCC(=O)Nc1cccc2cccnc12)NCCCNCCCCCCCCCCNCCCNC(=O)CCC(=O)Nc1cccc2cccnc12.O=C(O)C(F)(F)F.O=C(O)C(F)(F)F | 33.1 µM | > 33.1 µM | > 33.1 µM | > 33.1 µM | > 33.1 µM | > 33.1 µM | 100 µM | > 33.1 µM | – | – | – | – | Non-Toxic | Non-Toxic | 30.5 µM |
| O=C(CCC(=O)Nc1ccc2ncccc2c1)NCCCNCCCCNCCCNC(=O)CCC(=O)Nc1ccc2ncccc2c1 | > 36.2 µM | > 36.2 µM | > 36.2 µM | > 36.2 µM | > 36.2 µM | > 36.2 µM | 566 µM | > 36.2 µM | – | – | – | – | – | – | – |
